Screening results from PubChem BioAssay.
Shown are actives, neighbours in structure and some others; about 2.3% of the full set was active somewhere.
ADAM17 inh: ADAM17 inhibitors, primary screen, biochemical, QFRET; Disintegrin and metalloproteinase domain-containing protein 17 (Homo sapiens), P78536; inhibition, % at 6.95 µM; AID 720648, 2013; 370,000 tested, 0.83% active; recombinant ADAM17, EDANS/DABCYL FRET peptide cleavage;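 active = inhibition above the mean of compounds lying between control limits plus 3 SD, set per campaign, cut at about 8.5% in these data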;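 note: 0% = DMSO-only wells as the low control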
ADAM10 inh: human ADAM10 inhibitors, primary screen, biochemical, QFRET, HTS; 370,000 tested, 0.62% active; inhibition, % at 7 µM; AID 720582, 2013; Disintegrin and metalloproteinase domain-containing protein 10 (Homo sapiens), O14672; recombinant ADAM10, EDANS/DABCYL FRET peptide cleavage, 3 h;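 active = inhibition above a per-campaign cutoff equal to the mean of compounds falling between control-based bounds plus 3 SD, cut at about 20% in these data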;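 note: 0% = DMSO wells while the 100% control is not disclosed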
DDE Tn7 FP inh: inhibitors of Tn7 peptide binding to fibrin DD(E), primary screen, biochemical, fluorescence polarization, human fibrin, Tn7 probe | 370,000 tested, 0.13% active | Fibrinogen beta chain (Homo sapiens), P02675 | AID 720508, 2013 | inhibition, % at 8.3 µM | FP displacement of FITC-Tn7 peptide from fibrin DD(E); 0% = median of compound wells per plate;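 active = inhibition above the mean of compounds falling within the control limits plus 3 SD of them, cut at about 14% in these data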;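 note: 0% = plate median of compound wells and 100% = 10 µM Aha-Tn7 peptide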
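Assay system: Human fibrin DD(E) protein | Medium: Tris buffer with calcium and detergent, pH 7.8 | Reagent: 0.1 µM fluorescent Tn7 | Compound dosing: Single point at 8.3 µM | Times: 10 min preincubation, 3 h with tracer, room temperature | Detection: Fluorescence polarization of the labelled Tn7 tracer | Controls: Aha-Tn7 high control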
Tn6 DDE FP: inhibitors of Tn6 peptide binding to fibrin DD(E), primary screen, biochemical, fluorescence polarization, human fibrin, Tn6 probe | Fibrinogen beta chain (Homo sapiens), P02675 | Fibrin DD(E) TRITC-Tn6 fluorescence polarization displacement | inhibition, % at 8.3 µM | 370,000 tested, 0.21% active | AID 720509, 2013;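 active = inhibition above a per-campaign cutoff: mean of compounds within control limits plus 3 SD, cut at about 15% in these data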;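 note: 0% = median of all compound wells on the plate and 100% = blocking peptide control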
PLC-gamma1 inh: PLC-gamma1 enzyme inhibitors, primary screen, biochemical, fluorescence, purified enzyme. fluorogenic substrate. 1-phosphatidylinositol 4,5-bisphosphate phosphodiesterase gamma-1 (Homo sapiens), P19174. inhibition, % at 12.2 µM. 370,000 tested, 0.84% active; in the data active = inhibition above about 9.5%
PLCb3 inh: human PLC-beta3 inhibitors, primary screen, biochemical, fluorescence. 1-phosphatidylinositol 4,5-bisphosphate phosphodiesterase beta-3 (Homo sapiens), Q01970. Purified PLC-beta3, fluorogenic substrate. inhibition, % at 12.2 µM. 370,000 tested, 0.18% active. AID 720704, 2013; in the data active = inhibition above about 11%;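 note: 0% = median of compound wells on plate and 100% = full blocker control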
Target sequence (Q01970 whole entry, looked up): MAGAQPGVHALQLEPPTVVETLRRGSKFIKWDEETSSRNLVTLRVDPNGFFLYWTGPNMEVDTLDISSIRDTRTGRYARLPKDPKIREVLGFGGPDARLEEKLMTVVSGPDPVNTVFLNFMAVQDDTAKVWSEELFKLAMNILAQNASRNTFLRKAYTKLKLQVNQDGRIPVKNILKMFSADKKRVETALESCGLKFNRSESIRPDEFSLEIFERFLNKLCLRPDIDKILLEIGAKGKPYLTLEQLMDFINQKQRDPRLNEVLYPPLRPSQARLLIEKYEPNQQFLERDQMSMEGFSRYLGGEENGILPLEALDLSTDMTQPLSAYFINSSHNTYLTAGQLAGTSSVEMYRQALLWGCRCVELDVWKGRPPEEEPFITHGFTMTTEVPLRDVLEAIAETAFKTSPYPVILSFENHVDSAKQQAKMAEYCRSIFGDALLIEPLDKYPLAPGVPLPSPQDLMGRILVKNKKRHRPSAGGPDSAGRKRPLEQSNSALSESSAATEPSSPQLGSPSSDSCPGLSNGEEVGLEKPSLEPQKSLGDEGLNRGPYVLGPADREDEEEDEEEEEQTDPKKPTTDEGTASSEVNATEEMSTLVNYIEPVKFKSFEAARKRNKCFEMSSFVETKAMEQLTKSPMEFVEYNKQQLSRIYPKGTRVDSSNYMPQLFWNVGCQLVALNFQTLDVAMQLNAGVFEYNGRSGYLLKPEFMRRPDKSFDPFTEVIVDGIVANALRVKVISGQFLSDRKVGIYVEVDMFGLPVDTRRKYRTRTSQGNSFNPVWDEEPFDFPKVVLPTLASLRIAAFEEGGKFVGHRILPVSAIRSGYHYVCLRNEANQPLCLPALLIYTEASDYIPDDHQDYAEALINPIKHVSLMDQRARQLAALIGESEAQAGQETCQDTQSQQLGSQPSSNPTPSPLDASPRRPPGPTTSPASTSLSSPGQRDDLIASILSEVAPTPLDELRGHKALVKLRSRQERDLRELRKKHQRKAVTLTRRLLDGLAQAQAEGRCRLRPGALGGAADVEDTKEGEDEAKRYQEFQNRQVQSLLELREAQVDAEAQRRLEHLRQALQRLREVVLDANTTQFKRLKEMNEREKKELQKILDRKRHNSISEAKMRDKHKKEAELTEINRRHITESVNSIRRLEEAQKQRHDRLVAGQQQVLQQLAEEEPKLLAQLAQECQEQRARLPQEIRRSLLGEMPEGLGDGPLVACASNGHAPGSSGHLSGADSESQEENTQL
ADAM10 confirm: human ADAM10 inhibitors, confirmation, biochemical, QFRET, triplicate | AID 743208, 2013 | 2,100 tested, 1% active | inhibition, % at 6.95 µM | shares compounds with ADAM10 inh | ADAM10 QFRET peptide cleavage, EDANS fluorescence;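 active = inhibition above about 20% chosen separately for each screening run, limit read from the data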;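 note: 0% = DMSO wells and 100% = marimastat wells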
ADAM17 counter: ADAM17 inhibitors, counter-screen for ADAM10 exosite inhibitor project, biochemical, QFRET, high throughput; shares compounds with ADAM10 inh; ADAM17 QFRET peptide cleavage, EDANS fluorescence; inhibition, % at 6.95 µM; 2,100 tested, 0.5% active;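 active = mean triplicate inhibition above the solvent-only control wells' mean plus 3 SD, cut at about 12% in these data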;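 note: 0% = DMSO wells and 100% = marimastat wells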
* = called active by the depositor; i = inactive; nt = no result given.

SMILES	ADAM17 inh	ADAM10 inh	DDE Tn7 FP inh	Tn6 DDE FP	PLC-gamma1 inh	PLCb3 inh	ADAM10 confirm	ADAM17 counter
O=C1c2oc3ccccc3c(=O)c2C(c2cccc(O)c2)N1CCCN1CCOCC1 (centres undefined)	-4.3	-14.2	-7.5	1.4	-15.5	-15.5	nt	nt
O=C(C1CC(=O)N(C2CCCC2)C1)N1CCN(c2ccccc2F)CC1 (centres undefined)	-0.8	-17.3	4.1	1.1	3.1	0.4	nt	nt
CCOC(=O)c1ccc(NC(=S)N2CCN(S(C)(=O)=O)CC2)cc1	-0.2	3.7	0.2	0.2	0.2	1.0	nt	nt
CC(=O)c1ccc(NC(=O)Nc2ccc(NS(=O)(=O)c3ccc(C)cc3)cc2)cc1	6.9	23.9*	1.5	-11.1	1.1	1.2	5.5	0.8
CCCC/C(O)=C1\C(=O)CC(C)(C)CC1=Nc1ccc(OC)cc1	3.4	41.5*	2.2	-6.4	2.2	2.0	-0.5	0.3
COC(=O)c1cnc(Nc2nc(C(N)COCc3ccccc3)cs2)nc1C(F)(F)F (centres undefined)	4.8	21.6*	6.8	0.0	5.8	2.2	2.5	1.0
CCc1nnc(NC(=O)CSc2ccc(-c3ccc(-n4cccn4)cc3)nn2)s1	-3.0	53.9*	2.3	-0.9	-0.3	0.0	-0.2	0.5
O=C(Oc1coc(CSc2ncccn2)cc1=O)c1ccc([N+](=O)[O-])cc1	-3.4	-49.5	3.6	7.5	-1.5	2.7	nt	nt
CSc1nc(C)cc(Oc2ccc(OCCOc3ccccc3)nn2)n1	-1.6	-9.1	-2.1	5.6	2.2	-1.3	nt	nt
CCOC(=O)C1(C(=O)OCC)Cc2c([nH]c3ccccc23)[C@]2(N1)C(=O)N(C)c1ccc(Br)cc12	12.3*	25.3*	-4.6	-2.1	10.4*	-3.7	5.3	2.1
COc1ccc(C(=O)O[C@@H]2CCC[C@@]3(C(=O)N(Cc4ccccc4)c4ccccc43)[C@H]2NC(=O)CCc2ccccc2)cc1OC	8.2	20.4*	-1.6	-11.6	5.8	1.5	4.7	1.6
CC(C)Oc1ccc(Cl)cc1Nc1nc(NCCO)nc(N2CCCC2)n1	7.2	21.4*	-2.6	-4.5	2.2	-144.9	4.2	1.8
O=C(Nc1cccc(C(F)(F)F)c1)C1Cc2c(-c3ccccc3)ccnc2O1 (centres undefined)	6.5	21.7*	0.4	-11.4	5.7	0.6	4.8	1.3
C#CCNC(=O)C[C@H]1C[C@@]2(C(=O)OC)C(=C[C@H](COCc3ccccc3)O[C@@H]2C)N(CCCCCCCC)C1=O	1.7	2.0	-7.8	-1.9	-3.1	-2.3	nt	nt
CCCNC(=O)COC(=O)c1ccc(OCC(=O)Nc2ccccc2OC)c(OC)c1	2.6	1.7	-1.4	-3.9	0.3	3.2	nt	nt
COC(=O)CCC1NC(=O)C(Cc2c[nH]c3ccccc23)NC(=O)C2CC(=O)OC(C)C(NC(=O)C(C)NC(=O)C3CCCN3C(=O)C3CCCN3C(=O)C(C)NC(C)=O)C(=O)NC(CC(C)C)C(=O)NC(CCCCNC(=O)CCC(C(=O)NC(Cc3ccc(O)cc3)C(=O)O)NC1=O)C(=O)NC(Cc1c[nH]c3ccccc13)C(=O)N1CCCC1C(=O)NC(CO)C(=O)N2 (centres undefined)	-0.7	-8.9	-0.3	5.6	-3.1	-4.8	nt	nt
O=C(Nc1ccccc1)C1=C[C@H](c2ccc(C(F)(F)F)cc2)C[C@H](OCc2ccc(CO)cc2)O1	8.6*	26.3*	1.6	-3.6	-0.6	-4.7	7.2	2.8
Cc1csc(NC(=O)Cc2coc3cc(C)c(C(C)C)cc23)n1	6.7	23.1*	-3.0	1.6	-2.4	-3.5	7.3	0.9
CCOc1cc(S(=O)(=O)Nc2ccc(CC)cc2)ccc1Cl	6.0	24.9*	-1.9	-1.2	-4.0	-3.8	4.1	0.8
CCCN1CCS(=O)(=O)N(Cc2cn(Cc3ccc(OC)cc3)nn2)C(C(=O)OC)C1 (centres undefined)	-4.7	-4.5	-0.2	-4.7	-2.7	-2.3	nt	nt
Cc1ccc(S(=O)(=O)Nc2ccccc2-c2ccccc2NS(=O)(=O)c2ccc(C)cc2)cc1	5.5	21.4*	3.3	8.9	-0.2	-1.8	0.1	0.2
CCc1nnc(NC(=O)CCC(=O)NCc2ccc(OC)cc2)s1	-0.6	2.3	-0.6	11.8	-0.4	0.5	nt	nt
O=C(Nc1ccc(N2CCCC2)cc1)c1ccc(Br)cc1	-7.3	24.9*	3.3	-8.5	-8.4	-10.0	1.1	0.5
N#Cc1nc(COc2ccc(Br)cc2)oc1N1CCCC1	5.0	21.1*	0.4	-10.7	7.7	0.1	1.7	0.4
CCCCN(CCCNC(=O)Cn1nc(CC)n2c(cc3sc(C)cc32)c1=O)Cc1ccccc1	-2.3	0.9	2.5	1.8	3.9	-9.7	nt	nt
SMILES	ADAM17 inh	ADAM10 inh	DDE Tn7 FP inh	Tn6 DDE FP	PLC-gamma1 inh	PLCb3 inh	ADAM10 confirm	ADAM17 counter
CC1CCCCC1NC(=O)C1CC(=O)N(Cc2ccccc2)C1 (centres undefined)	-6.3	53.7*	-7.5	-1.3	3.3	-5.5	-0.5	0.6
CCCCCc1ccc(NC(=O)OCCCN2CCC3(CCC(c4ccccc4)CC3)C2=O)cc1 (centres undefined)	-6.0	-14.0	3.3	3.8	-2.2	4.0	nt	nt
CCOc1ccc(Cl)cc1-c1cc(C(=O)Nc2ccc(OC)nc2)[nH]n1	0.5	1.8	-0.5	-4.8	0.1	1.8	nt	nt
COC(=O)[C@]12C[C@H](CC(=O)NCc3cccc(C(F)(F)F)c3)C(=O)N(Cc3cccc4ccccc34)C1=C[C@H](COCc1ccccc1)O[C@@H]2C	4.5	11.6	1.4	0.7	2.1	-0.3	nt	nt
CCCCCn1nnnc1C1c2ccccc2OCC(=O)N1Cc1ccco1 (centres undefined)	1.4	-0.5	-8.2	8.0	0.7	2.7	nt	nt
S=c1[nH]nc(COc2ccccc2)n1/N=C/C(Cl)=C/c1ccccc1	5.0	19.9*	-5.0	-2.7	4.1	0.5	2.7	1.1
CCc1nc(SCC(N)=O)c2c(=O)n(C)c(=O)n(C)c2n1	-1.0	-11.3	3.6	-3.6	-0.3	-1.3	nt	nt
O=[N+]([O-])c1ccccc1/C=C/C=N/n1c(-c2ccccc2)n[nH]c1=S	-1.3	7.5	4.4	-1.2	1.7	-1.5	nt	nt
CCOC(=O)Cc1csc(SCC(=O)Nc2cccc(C#N)c2)n1	-1.6	0.5	4.4	-1.3	-4.2	1.3	nt	nt
